Test results published in article PMC3107735 (Biochemistry, 2011).
Several values for one entry are separate records, joined by “and”; a condition that tells them apart may be missing. Identical values can stand only once.

Legend:
thrombin [1] = molecular target: T1, thrombin (Bos taurus, UniProt P00735); assay: Isothermal titration calorimetry; type: binding, bovine; conditions: for Ka / N (stoichiometry of binding) / ΔH / -TΔS / ΔG: thrombin in cell, 25°C; for Ka / N (stoichiometry of binding) / ΔH: pH 7.4; for -TΔS: computed from ΔG-ΔH; for ΔG: obtained from KA
aptamer-thrombin complex = aptamer-thrombin complex (Bos taurus, UniProt P00735); assay: ITC, ligand titrated into pre-formed aptamer-thrombin complex; type: binding, bovine; conditions: apt-thrombin in cell, 25°C; for Ka / N (stoichiometry of binding) / ΔH: pH 7.4; for -TΔS: computed from ΔG-ΔH; for ΔG: obtained from KA
TM45-thrombin = TM45-thrombin (Bos taurus, UniProt P00735); assay: ITC, ligand titrated into TMEGF45-thrombin complex; type: binding, bovine; conditions: TM45-thrombin in cell, 25°C; for Ka / N (stoichiometry of binding) / ΔH: pH 7.4; for -TΔS: computed from ΔG-ΔH; for ΔG: obtained from KA
thrombin [2] = molecular target: T1, thrombin; conditions: DSC; increases from 57°C for thrombin; cited from earlier work
PPACK-thrombin = PPACK-thrombin (Bos taurus, UniProt P00735); assay: ITC, ligand titrated into PPACK-thrombin; type: binding, bovine; conditions: ppack-thrombin in cell, 25°C; for Ka / N (stoichiometry of binding) / ΔH: pH 7.4; for -TΔS: computed from ΔG-ΔH; for ΔG: obtained from KA
How it was run: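 Bovine α-thrombin treated with PPACK (1.1 μmol per 1 mL fraction, 3 h shaking, room temperature), re-purified by size exclusion the same day, and held at 6.5 μM in the cell (BCA). Buffer was 50 mM Bis-tris propane pH 7.4, 150 mM NaCl, 2.5 mM CaCl2. Degassed ligand at 65-70 μM was injected at 25°C with a 180 s initial delay. Heats were integrated and corrected for dilution; ΔG came from Ka and -TΔS from ΔG-ΔH.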

thrombin [3] = molecular target: T1, thrombin; assay: Differential scanning calorimetry; design: species or system bovine; conditions: DSC; 25 μM thrombin; thrombin alone 56.9°C or 57.9°C (Figure 6 legend)

In the case of `CCC1CCN(C(=O)[C@H](CCCNC(=N)N)NS(=O)(=O)c2cccc3c(N(C)C)cccc23)CC1` [DAPA, dansyl-L-arginine-(3-ethyl-1,5-pantanediyl) amide], the Ka (thrombin [1]; with 2.5 mM calcium) is reported as 4.5 ± 0.5 ×10^7 M^-1, the “N (stoichiometry of binding)” value (thrombin [1]; with 2.5 mM calcium) is reported as 0.9 ± 0.1 and the ΔH (thrombin [1]; with 2.5 mM calcium) is reported as -6.2 ± 0.04 kcal/mol. For the same molecule, the “-TΔS” value (thrombin [1]; with 2.5 mM calcium) was -4.2 ± 0.1 kcal/mol, the ΔG (thrombin [1]; with 2.5 mM calcium) was -10.4 ± 0.1 kcal/mol and the Ka (thrombin [1]; without calcium) was 4.5 ± 2.5 ^1 ×10^7 M^-1. The “N (stoichiometry of binding)” value (thrombin [1]; without calcium) was 0.9 ± 0.1, the “-TΔS” value (thrombin [1]; without calcium) was -4.4 ± 0.6 kcal/mol and the ΔG (thrombin [1]; without calcium) was -10.3 ± 0.4 kcal/mol. The Ka (aptamer-thrombin complex; with 2.5 mM calcium) was 5.6 ± 2.1 ×10^7 M^-1, the “N (stoichiometry of binding)” value (aptamer-thrombin complex; with 2.5 mM calcium) was 1.06 ± 0.08 and the ΔH (aptamer-thrombin complex; with 2.5 mM calcium) was -4.8 ± 0.2 kcal/mol. For the same molecule, the “-TΔS” value (aptamer-thrombin complex; with 2.5 mM calcium) was -5.7 ± 0.4 kcal/mol, the ΔG (aptamer-thrombin complex; with 2.5 mM calcium) was -10.5 ± 0.3 kcal/mol and the Ka (aptamer-thrombin complex; without calcium) was 5.8 ± 0.37 ×10^7 M^-1. The “N (stoichiometry of binding)” value (aptamer-thrombin complex; without calcium) was 1.11 ± 0.1, the ΔH (aptamer-thrombin complex; without calcium) was -4.2 ± 0.3 kcal/mol and the “-TΔS” value (aptamer-thrombin complex; without calcium) was -6.4 ± 0.7 kcal/mol. The ΔG (aptamer-thrombin complex; without calcium) was -10.6 ± 0.4 kcal/mol, the Ka (TM45-thrombin; with 2.5 mM calcium) was 5.9 ± 2.2 ×10^7 M^-1 and the “N (stoichiometry of binding)” value (TM45-thrombin; with 2.5 mM calcium) was 1.00 ± 0.06. For the same molecule, the ΔH (TM45-thrombin; with 2.5 mM calcium) was -5.0 ± 0.1 kcal/mol, the “-TΔS” value (TM45-thrombin; with 2.5 mM calcium) was -5.5 ± 0.2 kcal/mol and the ΔG (TM45-thrombin; with 2.5 mM calcium) was -10.5 ± 0.2 kcal/mol. The Ka (TM45-thrombin; without calcium) was 5.0 ± 1.8 ×10^7 M^-1, the “N (stoichiometry of binding)” value (TM45-thrombin; without calcium) was 0.86 ± 0.02 and the ΔH (TM45-thrombin; without calcium) was -4.5 ± 0.2 kcal/mol. For the same molecule, the “-TΔS” value (TM45-thrombin; without calcium) was -6.0 ± 0.4 kcal/mol and the ΔG (TM45-thrombin; without calcium) was -10.5 ± 0.2 kcal/mol.
In the case of `NC(N)=NCCC[C@H](NC(=O)[C@@H]1CCCN1C(=O)[C@H](N)Cc1ccccc1)C(=O)CCl` [PPACK, DPhe-Pro-Arg-chloromethyl ketone], the “Tm of thrombin with ligand bound at the active site” value (thrombin [2]) is listed as 70 °C.
For GGTTGGTGTGGTTGG [aptamer], the “N (stoichiometry of binding)” value (thrombin [1]; with 2.5 mM calcium) was 0.87 ± 0.04, the ΔH (thrombin [1]; with 2.5 mM calcium) was -22.4 ± 0.1 kcal/mol and the “-TΔS” value (thrombin [1]; with 2.5 mM calcium) was 12.6 ± 1.0 kcal/mol. For the same molecule, the ΔG (thrombin [1]; with 2.5 mM calcium) was -9.8 ± 0.1 kcal/mol, the Ka (thrombin [1]; without calcium) was 0.9 ± 0.2 ×10^7 M^-1 and the “N (stoichiometry of binding)” value (thrombin [1]; without calcium) was 0.96 ± 0.1. For the same molecule, the ΔH (thrombin [1]; without calcium) was -20.2 ± 0.8 kcal/mol, the ΔH (thrombin [1]; without calcium, listed as DNA aptamer) was -20.2 kcal/mol and the “-TΔS” value (thrombin [1]; without calcium) was 10.5 ± 0.9 kcal/mol. For the same molecule, the ΔG (thrombin [1]; without calcium) was -9.7 ± 0.2 kcal/mol, the Ka (PPACK-thrombin; with 2.5 mM calcium) was 1.4 ± 0.6 ×10^7 M^-1 and the “N (stoichiometry of binding)” value (PPACK-thrombin; with 2.5 mM calcium) was 0.9 ± 0.1. For the same molecule, the ΔH (PPACK-thrombin; with 2.5 mM calcium) was -21.0 ± 0.3 kcal/mol, the “-TΔS” value (PPACK-thrombin; with 2.5 mM calcium) was 11.3 ± 0.004 kcal/mol and the ΔG (PPACK-thrombin; with 2.5 mM calcium) was -9.7 ± 0.3 kcal/mol. The Ka (PPACK-thrombin; without calcium) was 0.8 ± 0.1 ×10^7 M^-1, the “N (stoichiometry of binding)” value (PPACK-thrombin; without calcium) was 0.98 ± 0.02 and the ΔH (PPACK-thrombin; without calcium) was -17.7 ± 1.1 kcal/mol. For the same molecule, the “-TΔS” value (PPACK-thrombin; without calcium) was 8.3 ± 1.2 kcal/mol, the ΔG (PPACK-thrombin; without calcium) was -9.4 ± 0.8 kcal/mol and the “melting (denaturation) temperature of thrombin with ligand bound at exosite 1” value (thrombin [3]) was 57.9 °C and 58.7 °C.
In the case of calcium, the “change in heat upon addition to thrombin in the cell (ITC)” value (thrombin [1]; calcium added to thrombin in the cell) is reported as “no measurable direct binding”.
